# APJ antag: antagonists of human APJ apelin receptor | P35414 | CHO-K1 APJ beta-arrestin complementation, luminescence | inhibition, % at 20 µM | actives 0.32% (n = 330,000) | AID 2521;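 active = inhibition above about 40% at 20 µM, limit read from the data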;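 also: cells challenged with 10 nM apelin-13 agonist together with compound; plate controls were apelin-13 plus DMSO wells for no effect and DMSO wells lacking apelin-13 for full effect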
# Target sequence (P35414 whole entry, looked up): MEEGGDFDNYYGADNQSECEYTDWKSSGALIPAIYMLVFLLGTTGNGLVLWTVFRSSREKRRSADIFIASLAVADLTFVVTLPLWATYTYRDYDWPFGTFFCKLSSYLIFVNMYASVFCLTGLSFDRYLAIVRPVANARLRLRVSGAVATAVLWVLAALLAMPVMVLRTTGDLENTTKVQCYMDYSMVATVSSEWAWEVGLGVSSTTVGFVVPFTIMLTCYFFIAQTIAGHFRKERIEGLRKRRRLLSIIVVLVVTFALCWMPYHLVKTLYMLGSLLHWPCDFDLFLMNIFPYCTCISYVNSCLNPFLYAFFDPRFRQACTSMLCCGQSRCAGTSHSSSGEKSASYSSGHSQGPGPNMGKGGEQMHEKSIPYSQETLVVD
# APJ agonist: APJ receptor agonism; P35414; activation, % at 20 µM; CHO-K1 APJ PathHunter beta-arrestin, luminescence; 0% DMSO wells, 100% apelin; actives 0.11% (n = 330,000);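 active = activation more than six SD over the plate average, tested at 20 µM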;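 also: 0% = DMSO alone and 100% = apelin-13 at 10 nM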
#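 Assay system: CHO-K1 cells stably expressing ProLink-tagged human APJ and arrestin–beta-gal acceptor. Compound dosing: 20 µM single point, 1% DMSO. Times: 16-18 h seeding, 90 min dark compound exposure, 60 min detection. Detection: beta-gal luminescence. Evaluation: APJ–arrestin association signal. Controls: negative DMSO alone, positive Apelin-13 at 10 nM.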
# CCR6 antag: blocks CCL20-driven beta-arrestin recruitment at human CCR6 | P51684 | CHO-K1 CCR6 PathHunter beta-arrestin, luminescence, CCL20-stimulated | inhibition, % at 20 µM | actives 0.49% (n = 340,000);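 active = compounds whose inhibition of the agonist-driven luminescence signal at 20 µM reaches about 50%, limit read from the data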;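 also: cells stimulated with CCL20 at 14 nM final; plate controls were DMSO with CCL20 for no effect and DMSO without agonist for full effect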
# EBI2 block: antagonists of human EBI2 receptor | P32249 | EBI2 beta-arrestin recruitment, luminescence, 7a,25-OHC stimulated | inhibition, % at 5 µM | actives 0.81% (n = 360,000) | AID 651636; in the data active = inhibition above about 38%;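 also: enzyme fragment complementation signal reports receptor beta-arrestin coupling in cells; 0% = agonist plus DMSO wells and 100% = wells without agonist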
# CXCR6 inh: blocks human CXCR6 beta-arrestin recruitment. actives 0.36% (n = 360,000). inhibition, % at 20 µM. CHO-K1 PathHunter CXCR6 beta-arrestin, luminescence. O00574; in the data active = inhibition above about 34%, passing the limit was not always enough;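 also: antagonist mode with CXCL16 agonist at 10 nM final; 0% = 10 nM CXCL16 with DMSO and 100% = unstimulated wells without agonist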
# HTR2A ag: activates the mouse 5-HT2A serotonin receptor. activation, % at 7.6 µM. P35363. CHO-K1 mHTR2A beta-arrestin complementation, luminescence; percent of 30 µM serotonin response. AID 624169. actives 0.66% (n = 360,000);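 active = activation above a run cutoff, the mean activation of all tested compounds plus 3 SD, cut at about 14% in these data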;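 also: 0% = plate median of compound wells and 100% = 30 µM serotonin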
# CXCR6 confirm: confirmation of human CXCR6 receptor antagonists | actives 65% (n = 700) | CHO-K1 CXCR6 PathHunter beta-arrestin, luminescence | shares compounds with CXCR6 inh | inhibition, % at 20 µM | AID 602409;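 active = mean inhibition over four retests above 40%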;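 also: receptor stimulated with 10 nM CXCL16 agonist; beta-galactosidase fragment complementation upon beta-arrestin recruitment to receptor; plate controls were CXCL16 plus DMSO for no effect and DMSO without CXCL16 for full effect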
# * marks the source's active call; other numbers are inactive results; . = no result given. This is a sample that favours compounds with a hit; in the whole collection about 2.1% have one here.
SMILES,APJ antag,APJ agonist,CCR6 antag,EBI2 block,CXCR6 inh,HTR2A ag,CXCR6 confirm
O=c1c2c([N+](=O)[O-])cc([N+](=O)[O-])cc2sn1Cc1ccccc1,9,2,97*,6,45*,6,16
O=C(c1cccc(F)c1)N1CCN(c2cccc(Cl)c2)CC1,-9,-2,4,5,-11,-1,.
COc1ccc(N2CCN(C(=O)CN(Cc3ccccc3)S(C)(=O)=O)CC2)cc1,6,-4,0,-9,4,0,.
CCCCCCCCCCOC(=O)Cn1c(COc2ccc(Cl)cc2)[n+](C)c2ccccc21,37,-3,13,12,41*,-3,-8
O=c1c2ccccc2sn1-c1ccccc1,-12,2,76*,13,86*,5,16
C/C(=N\NC(=S)NCCc1ccccc1)c1ccc(Cl)cc1Cl,33,-8,.,13,54*,-25,54*
COc1cccc(-c2nnc(NC(=O)c3ccc(Cl)s3)o2)c1,20,-4,.,-6,55*,-3,46*
CCc1nc2c(OCCC3CCCCC3)cccn2c1N(C)C(=O)c1ccc(C)cc1,.,.,.,29,42*,-11,48*
CCOC(=O)N1CCN(C(c2ccccc2)c2sc3nc(C)nn3c2O)CC1 (stereo not drawn),18,-1,0,1,1,3,.
CCOC(=O)c1sc2nc(SCC#N)n(CC3CCCO3)c(=O)c2c1C (stereo not drawn),24,-6,8,11,61*,0,13
O=C(Nc1ccccc1F)C1CCN(S(=O)(=O)c2cccc3nonc23)CC1,8,1,4,-8,2,-9,.
COc1ccc(CCNC(=O)COC(=O)Cc2ccc(OC)cc2)cc1,-20,-4,11,16,63*,4,1
O=C(CN1CCN(c2ccccn2)CC1)Nc1nc2ccccc2s1,15,-3,19,2,-1,7,.
O=C(Cc1cccc(NC(=O)C2CCCN(C(=O)C3CCCC3)C2)c1)Nc1ccc(C(=O)N2CCOCC2)cc1 (stereo not drawn),.,.,-9,-6,8,-2,.
CC[N+]1(C)CCC(O)(/C=C/c2ccccc2)C(C(=O)/C=C/c2ccccc2)C1 (stereo not drawn),.,.,63*,25,40*,-5,68*
O=C(/C=C/c1ccc(Cl)cc1)N(c1ccccn1)C1CCCCC1,9,-4,20,16,59*,-7,9
O=C(NCCCN1CCOCC1)c1cc2c(s1)CSC2,13,-3,-7,5,44*,-2,-9
O=C(C(=Cc1ccc(F)cc1)c1ccccc1)c1ccc(O)cc1,.,.,13,-3,0,-2,.
CCC(C)[C@@H](CN)NCC1(c2ccccc2)CC1 (stereo partly drawn),13,-3,1,-9,-5,12,.
CCCCn1c(N)c(C(=S)NC(=O)CC(C)(C)C)c(=O)n(C)c1=O,38,-2,.,-5,39*,-2,35
CCOC(=O)c1cc([N+](=O)[O-])cc([N+](=O)[O-])c1Sc1ncnc2nc[nH]c12,.,.,.,-44,45*,-2,33
COc1ccccc1-c1noc(CCC(=O)Nc2cccc(C)c2)n1,9,-4,21,8,62*,-2,-5
CCCc1cc(C(=O)N2CCCN(C)CC2)cs1,4,-9,-11,1,1,0,.
Cc1ccc(NS(=O)(=O)c2cc([N+](=O)[O-])ccc2NNC(=S)Nc2cc(C)ccc2C)c(C)c1,53*,-8,86*,13,63*,1,64*
COc1ccccc1C=NN=C(NN=Cc1ccccc1OC)NN=Cc1ccccc1OC,.,.,19,-30,-4,-6,.
SMILES,APJ antag,APJ agonist,CCR6 antag,EBI2 block,CXCR6 inh,HTR2A ag,CXCR6 confirm
COC(=O)[C@@]1(Cc2ccccc2)[C@H]2C(=O)N(C)C(=O)[C@H]2[C@H]2CN=C(SCc3ccc(C)cc3)N21,.,.,18,4,4,-4,.
C[C@@H]1CN([C@H](C)CO)C(=O)CCCn2nncc2CO[C@H]1CN(C)S(=O)(=O)c1ccc(C#N)cc1,.,.,.,-2,9,-2,.
CC(C#N)Sc1ncnc2sc(-c3ccccc3)cc12 (stereo not drawn),0,-5,17,21,0,-6,.
CC(=O)Nc1ccc(Sc2ccc([N+](=O)[O-])o2)cc1,.,.,57*,27,52*,-4,60*
O=c1c2ccccc2sn1-c1ccc(S(=O)(=O)N2CCCCC2)cc1,-30,3,9,5,-4,3,.
O=C(NC(=S)N(Cc1ccccc1)Cc1ccccc1)c1ccccc1F,10,-4,24,0,36*,-6,25
O=C(N/N=C/c1ccc([N+](=O)[O-])o1)c1sc2ccccc2c1Cl,-21,-5,50,4,41*,-5,43*
Cc1cccc(Cc2cnc(N3C(=N)SC(C)C3=O)s2)c1 (stereo not drawn),17,-3,.,-2,53*,-6,73*
CC1CCC2(CC1)NC(=O)N(CC(=O)Nc1ccc(F)cc1)C2=O (stereo not drawn),4,-2,13,-7,-6,3,.
COC(=O)CCCn1cc(CN2CC(N3CCN(Cc4ccccc4F)CC3)CS2(=O)=O)nn1 (stereo not drawn),.,.,.,-4,-5,-3,.
COc1cc(-c2nc(-c3ccccc3)c(-c3cccs3)[nH]2)cc(OC)c1O,-5,2,-2,17,4,-1,.
COc1ccc(Cl)cc1NC(=O)CSc1nnc(-c2ccco2)o1,-1,-6,10,-8,-1,3,.
C=C1C(=O)c2sccc2C(c2ccc(OC)c(OC)c2)C1COC(C)=O (stereo not drawn),.,.,92*,60*,94*,1,97*
CC1(C(=O)NS(=O)(=O)c2ccccc2C(F)(F)F)CCN1C(=O)CCc1cccs1 (stereo not drawn),.,.,.,-6,-3,0,.
COc1ccc(Nc2ncccc2C(=O)O)cc1,-1,1,-35,-3,70*,-3,17
CCNC(=O)c1nc[nH]c1C(=O)NCC,-11,-5,25,5,59*,-1,-1

# Bioassay records: PubChem BioAssay, several laboratories
